# In the library only some 11% were active in any assay of this set; here they are far more common.
# RORa activator: activators of human nuclear receptor RORA; P35398; CHO-K1 Gal4-RORA LBD luciferase reporter, luminescence; percent increase over mock-subtracted basal signal; activation, % at 10 µM; 65,000 compounds, 1.5% hits;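 active = activation above the mean of all tested compounds plus 3 SD, cut at about 49% in these data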
# D1 mod: allosterically modulates the human D1 dopamine receptor | AID 641 | HEK293 D1, CRE-luciferase, dopamine EC30 potentiation; actives deviate in either direction | B-score at 10 µM | P21728 | 58,000 compounds, 5.9% hits;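 active = luminescence count or its row- and column-corrected plate score outside the 99.7% band of the plate's sample wells, on either side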
# M1 antag: blocks the rat M1 muscarinic receptor response to acetylcholine; CHO-M1 cells, Fluo-4 calcium, ACh EC80 antagonist mode; stronger effect = lower value; B-score at 10 µM; P08482; 64,000 compounds, 3.4% hits; AID 628;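 active = calcium fluorescence response, raw or row-and-column corrected B-score, differing from the plate sample mean either way at a set confidence level, mostly lower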
# M1 ag: activates the M1 muscarinic receptor; CHO-M1 cells, Fluo-4 calcium fluorescence, agonist mode; stronger effect = higher value; B-score at 10 µM; 64,000 compounds, 3% hits; AID 626;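 active = fluorescence rise, raw or as B-score row- and column-corrected plate score, outside the 99.7% band of its plate's samples, either direction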
# SF-1 act: activators of human nuclear receptor SF-1. Q13285. CHO-K1 Gal4-SF-1 LBD luciferase reporter; % increase over DMSO SF-1-specific signal. activation, % at 10 µM. 65,000 compounds, 1.9% hits;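 active = activation above the mean activation of all tested compounds plus 3 SD, cut at about 50% in these data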
# Target sequence (Q13285 whole entry, looked up, the tested form may be a part): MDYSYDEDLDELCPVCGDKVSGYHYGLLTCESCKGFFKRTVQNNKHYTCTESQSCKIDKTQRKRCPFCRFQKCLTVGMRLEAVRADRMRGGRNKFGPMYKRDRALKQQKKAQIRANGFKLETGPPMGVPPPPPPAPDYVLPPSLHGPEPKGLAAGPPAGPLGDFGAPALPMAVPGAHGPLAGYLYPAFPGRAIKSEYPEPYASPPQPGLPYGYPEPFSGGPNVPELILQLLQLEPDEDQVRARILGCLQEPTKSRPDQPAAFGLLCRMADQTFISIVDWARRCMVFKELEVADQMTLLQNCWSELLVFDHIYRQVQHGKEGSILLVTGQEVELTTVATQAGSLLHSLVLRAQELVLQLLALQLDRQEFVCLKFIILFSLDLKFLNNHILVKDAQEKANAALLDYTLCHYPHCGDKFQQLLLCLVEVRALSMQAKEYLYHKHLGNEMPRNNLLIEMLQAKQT
#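 Material: Transient Gal4-SF-1 LBD reporter, CHO-K1 | Input: 4,000 cells/well | Dosing: One dose, 10 µM compound, 1% DMSO | Incubation: 20 h compound treatment, 37 °C | Detection: SteadyLite luciferase luminescence | Evaluation: Percent activation relative to DMSO median and mock-transfected background | Benchmarks: DMSO-treated SF-1-transfected cells as negative, DMSO-treated mock-transfected cells lacking SF-1 as background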
# Htt clearance: mutant huntingtin protein clearance; inhibition, % at 1.5 µM; HeLa Exon1htt(103Q)mCFP, aggregate imaging; zero = plate's median compound well; 47,000 compounds, 0.42% hits; AID 853;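 active = inhibition of aggregate fluorescence above about 70%, also judged a hit by eye on the cell image, limit read from the data, passing the limit was not always enough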;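 also: cells exposed to compound for three days before fixation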
# Numbers stand for hits; - = inactive; . = no result given.
SMILES,RORa activator,D1 mod,M1 antag,M1 ag,SF-1 act,Htt clearance
Cc1cccn2c(=O)c3cc(C(=O)N4c5ccccc5CC4C)n(C)c3nc12 (centres undefined),-,-4.8,-,-,-,-
Cn1c(=O)c2c(nc(Br)n2CCc2ccccc2)n(C)c1=O,-,-3.79,-,-,-,-
c1ccc2oc(SCc3cn4ccccc4n3)nc2c1,58.1,-,-,-,-,-
CN/C=C1\C(=O)C(C)(C)Oc2ccc3ccc(=O)oc3c21,-,-,-,-,-,-
CC(C)C(=O)Nc1ccc(NC(=O)c2ccccc2Cl)nc1,61.6,-,-,-,-,.
O=C(Nc1ccc(N2CCOCC2)c(Cl)c1)C1CCCCC1,49,-,-,-,-,-
COc1ccc(C2N(c3cc(Cl)ccc3OC)C(=O)C3CCCN32)cc1OC (centres undefined),-,-,-,-,-,-
Cc1ccccc1C(=O)Nc1ccc(Br)c(C)n1,55.9,-,-,-,-,-
Cn1c(C(C#N)C(=O)c2ccco2)nc2ccccc21 (centres undefined),67,-,-,-,59,.
COc1ccc(OCc2nn3c(-c4ccco4)nnc3s2)cc1,-,-,-,-,-,-
Cn1c(CC(=O)Nc2ccccc2)nnc1SCCOc1ccccc1,-,-,-,-,-,-
CC(=O)Nc1c(-c2ccccc2)nc2ncccn12,-,-,-,-,-,.
O=C(Nc1ccccc1C(=O)O)c1ccc2ccccc2n1,-,-,-,-,80.1,-
CC1(C)CC(=O)C(C=NCCN2CCN(C(=O)C34CC5CC(CC(C5)C3)C4)CC2)=C(O)C1,-,-,-,-,-,.
Cn1ncc2c1ncn1nc(CCc3ccccc3)nc21,-,-,-,-,50,.
CC(c1ccccc1)n1cc(C(=O)NCc2ccncc2)nn1 (centres undefined),-,.,-,-,-,.
CC(C)(NCc1ccccc1Cl)C(=O)O,-,-,-,-,-,.
COc1cc(-c2ccccc2)nc(N)n1,.,-,-,-,.,.
Cc1c(C(=O)N2CCOCC2)sc2nc(-c3ccccc3)cn12,58.1,-,-,-,82.4,-
CCOc1ccc(OCC)c(NC(=O)CN2CCN(c3cccc(C)c3C)CC2)c1,-,.,-,-,-,.
COc1ccc2c(C)nc(Nc3nc(C)cc(=O)[nH]3)nc2c1,-,-,-,-,-,.
Cc1cccc(NC(=O)C(NS(=O)(=O)c2ccc3c(c2)CCC(=O)N3)c2ccccc2)n1 (centres undefined),-,.,-,-,-,-
O=C(CSc1nnc(-c2ccc(OC(F)F)cc2)o1)NC(=O)NCc1ccco1,-,-,-,-,-,-
CC(C)c1ccc2oc(-c3ccc(N)cc3)nc2c1,-,-5.97,-,-,-,-
CCOc1ccccc1CN(Cc1ccco1)S(=O)(=O)c1ccc(-n2cnnn2)c(OC)c1,-,-,-,-,-,.
SMILES,RORa activator,D1 mod,M1 antag,M1 ag,SF-1 act,Htt clearance
COc1cc(NC(=O)Nc2cccc(Cl)c2)c(OC)cc1NC(=O)CN1CCCCC1,-,-3.96,-,-,-,-
COc1ccc(CN(C(=O)c2ccco2)c2ccc(Br)cc2)cc1OC,-,-,-,-,-,-
CCOC(=O)C1CSC(CC(=O)Nc2ccc(Cl)cc2)C(=O)N1 (centres undefined),-,-,-,-,-,-
Cc1ccc(C(=O)Nc2nc3ccccc3s2)s1,-,-5.8,-,-,-,.
c1ccc2nc3c(nc2c1)[nH]c1ccccc13,50.5,-,-,-,81.2,.
COC(=O)c1ccccc1NC(=O)CN(c1ccccc1)S(=O)(=O)N(C)C,-,-,1.9,-,-,.
O=C(CCN1C(=O)c2ccccc2C1=O)Nc1ccc(-c2nc3ccccc3o2)cc1,50.1,-,-,-,52.7,.
Cc1nc2ccc(NC(=O)c3ccc(Cl)s3)cc2s1,80,-,-,-,76,-
COc1ccc(-c2noc(CCC(=O)Nc3cccc(C)c3)n2)cc1,-,-,-,-,-,-
CCN(CC)S(=O)(=O)c1cc(C(=O)Nc2ccc(Cl)cn2)ccc1C,-,-,-,-,61.3,.
CCCc1cc2c(=O)c(-c3ccccn3)coc2cc1OC,54,-,-,-,76,.
CCOC(=O)C1CCN(S(=O)(=O)C(F)(F)c2nc3ccccc3s2)CC1,71,-,-,-,-,-
CC1(C)Cc2ccccc2-c2nc(NCCCO)n(-c3ccccc3)c(=O)c21,-,-,-,-,-,.
COC(=O)C1=C(CSc2nccn2C)NC(=O)NC1c1cc(C)ccc1C (centres undefined),.,.,.,.,.,-
COc1ccccc1CNC(=O)C(C)NS(=O)(=O)c1ccc(Br)cc1 (centres undefined),.,.,.,.,.,-
